# PRMT1 inh = blocks human protein arginine methyltransferase 1 | 370,000 compounds, 1.3% hits | recombinant PRMT1, activity-based probe fluorescence polarization | inhibition, % at 2.79 µM | Q99873;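 active = inhibition above about 21% made by adding two undisclosed values, limit read from the data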
# Target sequence (Q99873 whole entry, looked up): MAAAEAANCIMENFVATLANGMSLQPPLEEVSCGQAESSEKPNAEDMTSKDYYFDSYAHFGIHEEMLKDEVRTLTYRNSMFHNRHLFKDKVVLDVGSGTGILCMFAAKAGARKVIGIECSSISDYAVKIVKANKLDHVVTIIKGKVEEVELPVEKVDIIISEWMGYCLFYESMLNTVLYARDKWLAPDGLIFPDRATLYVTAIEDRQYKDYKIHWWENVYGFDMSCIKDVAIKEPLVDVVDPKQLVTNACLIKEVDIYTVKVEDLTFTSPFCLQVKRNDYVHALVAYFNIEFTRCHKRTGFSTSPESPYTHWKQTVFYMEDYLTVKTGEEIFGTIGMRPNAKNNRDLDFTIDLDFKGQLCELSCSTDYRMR
# LEDGF integ inh = blocks HIV-1 LEDGF/p75-dependent DNA integration; TR-FRET IN-LEDGF/p75 DNA integration, Eu/Cy5; inhibition, % at 3.7 µM; 370,000 compounds, 0.64% hits; AID 743269;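 active = inhibition above the screen-wide mean plus 3 SD, cut at about 13% in these data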;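 note: signal is the Cy5 over europium emission ratio at 671 and 618 nm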
# SIAE inh = blocks human sialic acid acetylesterase; SIAE FP-Rh probe binding, fluorescence polarization; inhibition, % at 9.66 µM; 370,000 compounds, 0.69% hits; AID 1053197;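 active = inhibition above a cutoff: mean of compounds within the control limits plus 3 SD of those, cut at about 17% in these data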
# MBD2 DNA inh = MBD2-methylated oligo binding inhibition. Q9UBB5. TR-FRET, MBD2 binding to methylated oligonucleotide. inhibition, % at 4.4 µM. 370,000 compounds, 0.31% hits. AID 686964; in the data active = inhibition above about 13%
# TDP2 inh = blocks human TDP2 phosphodiesterase activity. O95551. recombinant TDP2, T5PNP hydrolysis, p-nitrophenol absorbance 415 nm. inhibition, % at 12.8 µM. 370,000 compounds, 0.34% hits;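 active = inhibition above the mean of all tested compounds plus 3 SD, set per campaign, cut at about 25% in these data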
#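 Incubation: 2 h at 37 °C; Test system: recombinant human TDP2; Quantity: enzyme 120 nM; Read-out basis: percent inhibition; Medium: 50 mM Tris-HCl pH 7.5 with Mg2+, KCl, DTT, BSA; Repeats: single replicate; Compound: 12.8 µM single point, 1% DMSO; Signal: epi absorbance; Reagent: 5 mM T5PNP chromogenic substrate; Benchmarks: no-enzyme high, DMSO-plus-enzyme low.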
# UHRF1 MBD2 ctr = human UHRF1 methylated DNA binding inhibitors | UHRF1 binding to methylated oligo, TR-FRET | inhibition, % at 4.4 µM | 370,000 compounds, 0.75% hits | AID 687016; in the data active = inhibition above about 21%;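 note: UHRF1 SRA domain binding a hemimethylated CpG hairpin DNA probe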
# TDP2 inh conf = confirmation of human TDP2 inhibitors | shares compounds with TDP2 inh | recombinant human TDP2, absorbance read-out | inhibition, % at 12.8 µM | 1,100 compounds, 22% hits; in the data active = inhibition above about 25%
# IN multimer up = activates HIV-1 integrase multimerization in LEDGF counter-screen; shares compounds with LEDGF integ inh; TR-FRET HIV-1 integrase multimerization, biochemical; activation, % at 7.7 µM; 2,000 compounds, 17% hits; in the data active = activation above about 8.9%
# TRFRET interf = TR-FRET optical interference, LEDGF/p75 integration counter-screen | shares compounds with LEDGF integ inh | TR-FRET optical interference counterscreen, HIV-1 IN multimerization | inhibition, % at 7.7 µM | 2,000 tested, under 10 active | AID 1053135;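 active = inhibition above the mean over all tested compounds plus 3 SD, which no compound reached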
# IN-LEDGF confirm = LEDGF/p75-dependent HIV-1 integration inhibition, confirmation. TR-FRET LEDGF/p75-dependent HIV-1 integration, biochemical. inhibition, % at 3.7 µM. shares compounds with LEDGF integ inh. 2,000 compounds, 36% hits. AID 1053136; in the data active = inhibition above about 14%
# Numbers stand for hits; . = inactive; / = no result given. This is a sample that favours compounds with a hit; in the whole collection about 3.3% have one here.
SMILES,PRMT1 inh,LEDGF integ inh,SIAE inh,MBD2 DNA inh,TDP2 inh,UHRF1 MBD2 ctr,TDP2 inh conf,IN multimer up,TRFRET interf,IN-LEDGF confirm
COC(=O)[C@]12C[C@H](CC(=O)NCc3cccc4ccccc34)C(=O)N(Cc3cccc4ccccc34)C1=C[C@H](C1CCCC1)O[C@@H]2C,.,.,.,.,.,.,/,/,/,/
COc1ccc(N2CCN(C(=O)CNC(=O)c3ccc4ccccc4c3)CC2)cc1,.,.,.,.,.,.,/,/,/,/
C=CCN1[C@H](Cc2ccccc2)COc2cc(F)ccc2S1(=O)=O,.,.,.,.,.,.,/,/,/,/
Cn1c(=O)cc(OCCCC(=O)Nc2cc(C(F)(F)F)ccn2)c2ccccc21,.,.,.,.,.,.,/,/,/,/
CCOC(=O)Cc1nc(N2CCN(C=O)CC2)c2c(C)c(C(=O)OCC)sc2n1,.,.,.,.,.,.,/,/,/,/
C=CC(=O)Nc1cccc(Oc2cc(Cl)nc3[nH]ccc23)c1,.,.,.,.,.,.,/,/,/,/
CCOc1ccc(N2CC(C(=O)N3CCCC3)CC2=O)cc1 (stereo not drawn),.,.,.,.,.,.,/,/,/,/
O=C(CSc1nnc(-c2ccccc2)n1-c1ccccc1)Nc1ccccc1-c1ccccc1,.,.,.,.,.,.,/,/,/,/
CN1CCCCC(NC(=O)c2ccccc2)C1=O (stereo not drawn),.,.,.,.,.,.,/,/,/,/
O=C(O)/C=C\c1cc2c(cc1[N+](=O)[O-])OCO2,.,.,.,.,.,.,/,/,/,/
COc1ccc(-c2c(C(=O)c3ccccc3)[nH]c(N)c2C(=O)c2c[nH]c3ccccc23)cc1OC,.,.,.,.,.,.,/,/,/,/
CCc1nnc(N/N=C/c2cccs2)n1N,.,44,.,.,69,.,.,.,.,.
CCc1nnc(N/N=C/c2cc(Br)c(O)cc2O)n1N,.,50,.,.,37,.,.,11,.,.
CCOc1cc(C(=O)Nc2ccc3c(c2)OCO3)ccc1OCCOc1ccccc1Cl,.,.,.,.,.,.,/,/,/,/
CN(C)c1cccc2c(S(=O)(=O)Nc3ccccn3)cccc12,.,19,.,.,56,.,.,.,.,.
Nc1ccn([C@@H]2O[C@H](C(=O)Nc3cc(C(F)(F)F)cc(C(F)(F)F)c3)[C@@H](O)[C@H]2O)c(=O)n1,.,.,.,.,.,.,/,/,/,/
CCCCNS(=O)(=O)CC1NCc2ccccc21 (stereo not drawn),.,.,.,.,.,.,/,/,/,/
CCCN1CCN(CCCNC(=S)Nc2ccc3nc(N4CCN(CC)CC4)cc(C)c3c2)CC1,.,.,.,.,.,.,/,/,/,/
CCc1nnc(N/N=C\c2ccc(OC(C)=O)c(OC)c2)n1N,.,30,.,.,54,.,.,.,.,.
Cc1ccc(S(=O)(=O)c2c(N)n(CCN3CCOCC3)c3nc4ccccc4nc23)cc1C,.,.,.,.,.,.,/,/,/,/
O=C1C=C(NCCc2cc(Br)c(O)c(Br)c2)C(=O)c2ncccc21,.,28,.,.,48,.,60,16,.,75
CCCNC1=C(N(C(C)=O)c2cccc(F)c2)C(=O)c2ccccc2C1=O,.,17,.,.,26,.,25,.,.,14
CC1=NN(c2ccccc2)C(=O)C1C=Nc1ccc(N(C)C)cc1 (stereo not drawn),29,60,.,.,32,32,.,.,.,.
Nc1c2c(=O)[nH]c(O)cc2nn1-c1ccccc1,.,16,.,.,89,.,77,.,.,.
Cc1[nH][nH]c(=O)c1C(c1c(C)[nH][nH]c1=O)c1cn(Cc2ccccc2Cl)c2ccccc12,.,20,.,.,55,23,34,.,.,.
SMILES,PRMT1 inh,LEDGF integ inh,SIAE inh,MBD2 DNA inh,TDP2 inh,UHRF1 MBD2 ctr,TDP2 inh conf,IN multimer up,TRFRET interf,IN-LEDGF confirm
COc1ccc(OC)c(C2C(C#N)=C(N)Oc3c2c(C)nn3-c2cccc(Cl)c2)c1 (stereo not drawn),.,17,.,.,82,.,.,.,.,.
NC1=C(Br)C(=O)c2ncccc2C1=O,.,29,.,.,62,.,65,.,.,73
Cc1nc2ccccn2c1P(=O)(c1ccccc1)c1ccccc1,.,.,.,.,.,.,/,/,/,/
Cc1c(Cl)cnc(NC(=O)COC(=O)/C=C/c2ccco2)c1Cl,.,.,.,.,.,.,/,/,/,/
CCc1nnc(N/N=C/c2ccc(O)c(OC)c2)n1N,.,55,.,.,79,.,.,.,.,.
COc1ccccc1Nc1nnc(SCC(=O)NC2CCCC2)s1,.,.,.,.,.,.,/,/,/,/
Cc1[nH]c2ccccc2c1/C=N/Nc1nncn1N,.,74,.,.,74,.,.,.,.,.
CCOC(=O)C1=C(COC(=O)c2ccc([N+](=O)[O-])s2)NC(=O)NC1C (stereo not drawn),.,31,.,.,39,.,41,.,.,61
COc1ccc(S(=O)(=O)Nc2cc(SCC(=O)O)c(O)c3ccccc23)cc1,52,21,.,.,43,.,50,.,.,33
CCCc1cc(=O)[nH]c(SCC(=O)Nc2ccc3ccccc3c2)n1,.,.,.,.,.,.,/,/,/,/
CC(=O)N(C1=C(N2CCOCC2)C(=O)c2ccccc2C1=O)c1ccc(C(=O)O)cc1,.,17,.,.,40,.,.,.,.,17
COc1cc(/C=N/Nc2nncn2N)ccc1OCc1c(C)no[n+]1[O-],.,59,.,.,68,.,.,.,.,.
O=C(O)c1ccc(NC2=C/C(=N/S(=O)(=O)c3cccs3)c3ccccc3C2=O)cc1,.,31,.,.,60,.,73,9.1,.,75
CN(Cc1ccccc1)S(=O)(=O)c1ccc2c(c1)n(C)c(=O)c(=O)n2C,.,.,.,.,.,.,/,/,/,/
COC(=O)c1cc2c(c3c4cc(C)ccc4n(S(=O)(=O)c4ccc(OC)cc4)c13)C(=O)N(C)C2,.,.,.,.,.,.,/,/,/,/
Cc1ccc(NC(=S)NNC(=O)CSc2nc3ccccc3c(=O)n2-c2ccc(Cl)cc2)cc1,.,.,.,.,.,.,/,/,/,/

# Screening data: PubChem BioAssay, The Scripps Research Institute Molecular Screening Center
